Experimental data as given in ChEMBL document CHEMBL4346672, “Antimicrobial and KPC/AmpC inhibitory activity of functionalized benzosiloxaboroles” (Eur J Med Chem, 2019).
In brackets after ≈: the same amount, converted by molar mass.

System: Enterococcus faecalis
Test: Antibacterial activity against Enterococcus faecalis ATCC 29212 assessed as diameter of zone inhibition measured after 18 hrs by CLSI disc diffusion method
Assay type: functional
Conditions: not given
Summary of the method: (§1)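 Disc diffusion on Mueller-Hinton II agar. Compounds dissolved in DMSO. Strains stored at -80 °C and subcultured twice on tryptic soy agar before testing. Inhibition zones read after 35 °C, 18 h.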

Compound	diameter of the inhibition zone (DIZ) [mm]
C[Si]1(C)OB(O)c2ccc(Cl)cc21	17

System: Stenotrophomonas maltophilia
Test: Antibacterial activity against Stenotrophomonas maltophilia ATCC 13637 assessed as fold reduction of MIC in presence of efflux pump inhibitor PAbetaN incubated for 18 hrs by broth microdilution method
Assay type: functional
Conditions: not given
Summary of the method: (§2)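 MICs determined with and without PAβN at 50 mg/L in Mueller-Hinton broth containing 1 mM MgSO₄. 2-fold serial dilutions per CLSI. Fold change taken from the paired MICs after 35 °C, 18 h.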

Compound	fold change (FC)
C[Si]1(C)OB(O)c2ccc(Cl)cc21	16

System: Stenotrophomonas maltophilia
Test: Antibacterial activity against Stenotrophomonas maltophilia ATCC 13637 measured after 18 hrs by CLSI broth dilution method
Assay type: functional
Conditions: ATCC 13637, 18 h
Summary of the method: (§3)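 Broth MIC in Mueller-Hinton II broth following CLSI, compounds dissolved in DMSO. Strains subcultured twice on tryptic soy agar before testing. Growth read after 35 °C, 18 h.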

MIC [µg/mL]	Compound
100 (≈ 471 µM)	C[Si]1(C)OB(O)c2ccc(Cl)cc21

System: Burkholderia cepacia
Test: Antibacterial activity against Burkholderia cepacia ATCC 25416 assessed as diameter of zone inhibition measured after 18 hrs by CLSI disc diffusion method
Assay type: functional
Conditions: not given
Summary of the method: as §1

Compound	diameter of the inhibition zone (DIZ) [mm]
C[Si]1(C)OB(O)c2ccc(Cl)cc21	11

System: Meyerozyma guilliermondii
Test: Antifungal activity against Candida guilliermondii IBA 155 assessed as diameter of zone inhibition incubated for 24 hrs by CLSI disc diffusion method
Assay type: functional
Conditions: not given
Summary of the method: (§4)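 Yeast disc diffusion on Mueller-Hinton agar supplemented with 2% glucose and 0.5 mg/L methylene blue. Compounds in DMSO. Yeasts subcultured on Sabouraud dextrose agar before testing. Zones read after 35 °C, 24 h.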

Compound	diameter of the inhibition zone (DIZ) [mm]
C[Si]1(C)OB(O)c2ccc(Cl)cc21	30

System: not listed separately
Test: Dissociation constant, pKa1 of compound in 0.1 M NaOH by potentiometric analysis
Assay type: physicochemical
Conditions: not given

pKa	Compound
7.3	C[Si]1(C)OB(O)c2ccc(Cl)cc21

System: Staphylococcus aureus
Test: Antibacterial activity against Staphylococcus aureus ATCC 6538P measured after 18 hrs by CLSI broth dilution method
Assay type: functional
Conditions: not given
Summary of the method: as §3

MIC [µg/mL]	Compound
50 (≈ 235 µM)	C[Si]1(C)OB(O)c2ccc(Cl)cc21

System: Candida tropicalis
Test: Antifungal activity against Candida tropicalis IBA 171 assessed as diameter of zone inhibition incubated for 24 hrs by CLSI disc diffusion method
Assay type: functional
Conditions: not given
Summary of the method: as §4

Compound	diameter of the inhibition zone (DIZ) [mm]
C[Si]1(C)OB(O)c2ccc(Cl)cc21	15

System: Enterobacter cloacae
Test: Antibacterial activity against Enterobacter cloacae DSM 6234 measured after 18 hrs by CLSI broth dilution method
Assay type: functional
Conditions: DSM 6234, 18 h
Summary of the method: as §3

MIC [µg/mL]	Compound
> 400	C[Si]1(C)OB(O)c2ccc(Cl)cc21

System: Staphylococcus epidermidis
Test: Antibacterial activity against Staphylococcus epidermidis ATCC 12228 assessed as diameter of zone inhibition measured after 18 hrs by CLSI disc diffusion method
Assay type: functional
Conditions: not given
Summary of the method: as §1

Compound	diameter of the inhibition zone (DIZ) [mm]
C[Si]1(C)OB(O)c2ccc(Cl)cc21	33

System: Escherichia coli
Test: Antibacterial activity against Escherichia coli ATCC 25922 assessed as fold reduction of MIC in presence of efflux pump inhibitor PAbetaN incubated for 18 hrs by CLSI broth microdilution method
Assay type: functional
Conditions: not given
Summary of the method: as §2

Compound	fold change (FC)
C[Si]1(C)OB(O)c2ccc(Cl)cc21	64

System: Proteus mirabilis
Test: Antibacterial activity against Proteus mirabilis ATCC 12453 assessed as fold reduction of MIC in presence of efflux pump inhibitor PAbetaN incubated for 18 hrs by broth microdilution method
Assay type: functional
Conditions: not given
Summary of the method: as §2

Compound	fold change (FC)
C[Si]1(C)OB(O)c2ccc(Cl)cc21	4

System: Pseudomonas aeruginosa
Test: Antibacterial activity against Pseudomonas aeruginosa ATCC 27853 measured after 18 hrs by CLSI broth dilution method
Assay type: functional
Conditions: ATCC 27853, 18 h
Summary of the method: as §3

MIC [µg/mL]	Compound
> 400	C[Si]1(C)OB(O)c2ccc(Cl)cc21

System: Burkholderia cepacia
Test: Antibacterial activity against Burkholderia cepacia ATCC 25416 measured after 18 hrs by CLSI broth dilution method
Assay type: functional
Conditions: ATCC 25416, 18 h
Summary of the method: as §3

MIC [µg/mL]	Compound
> 400	C[Si]1(C)OB(O)c2ccc(Cl)cc21

System: Staphylococcus aureus
Test: Antibacterial activity against Staphylococcus aureus ATCC 6538P assessed as diameter of zone inhibition measured after 18 hrs by CLSI disc diffusion method
Assay type: functional
Conditions: not given
Summary of the method: as §1

Compound	diameter of the inhibition zone (DIZ) [mm]
C[Si]1(C)OB(O)c2ccc(Cl)cc21	20

System: Enterococcus faecium
Test: Antibacterial activity against Enterococcus faecium ATCC 6057 measured after 18 hrs by CLSI broth dilution method
Assay type: functional
Conditions: ATCC 6057, 18 h
Summary of the method: as §3

MIC [µg/mL]	Compound
50 (≈ 235 µM)	C[Si]1(C)OB(O)c2ccc(Cl)cc21

System: Candida parapsilosis
Test: Antifungal activity against Candida parapsilosis ATCC 22019 assessed as diameter of zone inhibition incubated for 24 hrs by CLSI disc diffusion method
Assay type: functional
Conditions: not given
Summary of the method: as §4

Compound	diameter of the inhibition zone (DIZ) [mm]
C[Si]1(C)OB(O)c2ccc(Cl)cc21	18

System: Meyerozyma guilliermondii
Test: Antifungal activity against Candida guilliermondii IBA 155 assessed as decrease in fungal cell growth at 0.78 to 12.5 mg/L incubated for 24 hrs by CLSI broth dilution method
Assay type: functional
Conditions: IBA 155, 24 h
Summary of the method: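 Yeast broth dilution in RPMI 1640 with 2% glucose, compounds in DMSO. Yeasts pre-grown on Sabouraud dextrose agar. Growth read after 35 °C, 24 h.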

MIC [µg/mL]	Compound
25 (≈ 118 µM)	C[Si]1(C)OB(O)c2ccc(Cl)cc21
